Key:
[1] = test system: Staphylococcus aureus; experiment: Antibacterial activity against methicillin-susceptible Staphylococcus aureus isolates from skin or soft tissue infection outpatients; format: functional
Method in brief: (§1)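 Isolates came from S. aureus-positive wound cultures. Clinicians took these at their discretion when resistant infection was suspected, in clinic patients with signs or symptoms of skin or soft tissue infection. Only cases with recorded antibiotic sensitivities were included. Nasal carriage cultures and outside-hospital cases lacking culture data were excluded. Yearly susceptibility trends used the Mantel score test, two-sided.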

[2] = test system: Staphylococcus aureus; experiment: Antibacterial activity against methicillin-resistant Staphylococcus aureus isolates from skin or soft tissue infection outpatients; format: functional; method in brief: as §1

SMILES: CCC[C@@H]1C[C@@H](C(=O)NC(C(C)Cl)[C@H]2O[C@H](SC)[C@H](O)[C@@H](O)[C@H]2O)N(C)C1 (single isomer, unassigned) [CLINDAMYCIN]
- Activity [1]: 7%
- Activity [2]: 48.2%

SMILES: Cc1nnc(SCC2=C(C(=O)O)N3C(=O)[C@@H](NC(=O)Cn4cnnn4)[C@H]3SC2)s1 [CEFAZOLIN]
- Activity [1]: 0%
- Activity [2]: 100%

SMILES: O=C(N[C@H](CO)[C@H](O)c1ccc([N+](=O)[O-])cc1)C(Cl)Cl [CHLORAMPHENICOL]
- Activity [1]: 0%

SMILES: O=C(O)c1cn(C2CC2)c2cc(N3CCNCC3)c(F)cc2c1=O [CIPROFLOXACIN]
- Activity [1]: 8.8%
- Activity [2]: 78.5%

SMILES: CC[C@H]1OC(=O)[C@H](C)[C@@H](O[C@H]2C[C@@](C)(OC)[C@@H](O)[C@H](C)O2)[C@H](C)[C@@H](O[C@@H]2O[C@H](C)C[C@H](N(C)C)[C@H]2O)[C@](C)(O)C[C@@H](C)C(=O)[C@H](C)[C@@H](O)[C@]1(C)O [ERYTHROMYCIN]
- Activity [1]: 57.9%
- Activity [2]: 93.8%

SMILES: C[C@H]1COc2c(N3CCN(C)CC3)c(F)cc3c(=O)c(C(=O)O)cn1c23.C[C@H]1COc2c(N3CCN(C)CC3)c(F)cc3c(=O)c(C(=O)O)cn1c23.O [LEVOFLOXACIN]
- Activity [1]: 0%
- Activity [2]: 33.3%

SMILES: CO[C@H]1/C=C/O[C@@]2(C)Oc3c(C)c(O)c4c(O)c(c(/C=N/N5CCN(C)CC5)c(O)c4c3C2=O)NC(=O)/C(C)=C\C=C\[C@H](C)[C@H](O)[C@@H](C)[C@@H](O)[C@@H](C)[C@H](OC(C)=O)[C@@H]1C [RIFAMPIN]
- Activity [1]: 0%

SMILES: CN(C)[C@@H]1C(O)=C(C(N)=O)C(=O)[C@@]2(O)C(O)=C3C(=O)c4c(O)cccc4[C@@](C)(O)[C@H]3C[C@@H]12 [TETRACYCLINE]
- Activity [1]: 0%
- Activity [2]: 53.8%

SMILES: CN[C@H](CC(C)C)C(=O)N[C@H]1C(=O)N[C@@H](CC(N)=O)C(=O)N[C@H]2C(=O)N[C@H]3C(=O)N[C@H](C(=O)N[C@H](C(=O)O)c4cc(O)cc(O)c4-c4cc3ccc4O)[C@H](O)c3ccc(c(Cl)c3)Oc3cc2cc(c3O[C@@H]2O[C@H](CO)[C@@H](O)[C@H](O)[C@H]2O[C@H]2C[C@](C)(N)[C@H](O)[C@H](C)O2)Oc2ccc(cc2Cl)[C@H]1O [VANCOMYCIN]
- Activity [1]: 0%
- Activity [2]: 0%

From ChEMBL document CHEMBL1142184, “Treatment and outcomes of infections by methicillin-resistant Staphylococcus aureus at an ambulatory clinic” (2007)
